In ChEMBL document CHEMBL4052682, “Exploitation of Conformational Dynamics in Imparting Selective Inhibition for Related Matrix Metalloproteinases” (ACS Med Chem Lett, 2017):
Active and inactive are the calls of the source. No cut-off for these calls is given here.

How the values were obtained:
Collagenase 3 [1] = target: T1, Collagenase 3 (Homo sapiens, UniProt P45452); assay: Inhibition of human recombinant MMP-13 catalytic domain (104 to 274 residues) expressed in Escherichia coli using fluorogenic Mca-KPLGL-Dpa-AR-NH2 as substrate at 10 uM by fluorescence spectrophotometric analysis relative to control
How it was run: (§1)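 Single-concentration screen: compounds were incubated at 10 μM with each MMP and its substrate, and percent inhibition was measured.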

[2] = target: Matrix metalloproteinase-14 (Homo sapiens) (UniProt P50281); assay: Inhibition of human recombinant MMP-14 catalytic domain ([…]) using fluorogenic MOCAc-Pro-Leu-Gly-Leu-A2pr(Dnp)-Ala-Arg-NH2 as substrate at 10 uM by fluorescence spectrophotometric analysis relative to control; how it was run: as §1
Collagenase 3 [3] = target: T1, Collagenase 3; assay: Inhibition of human recombinant MMP-13 catalytic domain (104 to 274 residues) expressed in Escherichia coli using fluorogenic Mca-KPLGL-Dpa-AR-NH2 as substrate by fluorescence spectrophotometric analysis
How it was run: (§2)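 Ki was determined only for compounds giving more than 50% inhibition in the 10 μM enzyme–substrate screen.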

[4] = target: Stromelysin-1 (Homo sapiens) (UniProt P08254); assay: Inhibition of human recombinant MMP-3 catalytic domain expressed in Escherichia coli using fluorogenic MOCAc-Arg-Pro-Lys-Pro-Val-Glu-Nva-Trp-Arg-Lys(Dnp)-NH2 as substrate at 10 uM by fluorescence spectrophotometric analysis; how it was run: as §1
[5] = target: T2, Matrilysin (Homo sapiens) (UniProt P09237); assay: Inhibition of human recombinant active MMP-7 expressed in Escherichia coli using fluorogenic MOCAc-Pro-Leu-Gly-Leu-A2pr(Dnp)-Ala-Arg-NH2 as substrate at 10 uM by fluorescence spectrophotometric analysis; how it was run: as §1
T2 sequence (whole entry): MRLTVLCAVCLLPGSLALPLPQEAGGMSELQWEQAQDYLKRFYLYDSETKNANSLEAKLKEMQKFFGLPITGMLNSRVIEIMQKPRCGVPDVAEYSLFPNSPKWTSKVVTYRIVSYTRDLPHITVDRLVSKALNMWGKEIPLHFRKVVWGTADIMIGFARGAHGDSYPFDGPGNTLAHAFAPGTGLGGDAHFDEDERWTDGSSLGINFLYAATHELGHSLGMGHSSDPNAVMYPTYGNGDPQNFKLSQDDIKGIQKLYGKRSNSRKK

[6] = target: Matrix metalloproteinase-14 (Homo sapiens) (UniProt P50281); assay: Inhibition of human recombinant MMP-14 catalytic domain (89 to 265 residues) expressed in Escherichia coli using fluorogenic MOCAc-Pro-Leu-Gly-Leu-A2pr(Dnp)-Ala-Arg-NH2 as substrate at 10 uM by fluorescence spectrophotometric analysis; how it was run: as §1
[7] = target: MMP-8 (neutrophil collagenase) (Homo sapiens, UniProt P22894); assay: (§3) Inhibition of human recombinant MMP-8 catalytic domain (99 to 269 residues) expressed in Escherichia coli using fluorogenic Mca-KPLGL-Dpa-AR-NH2 as substrate at 10 uM by fluorescence spectrophotometric analysis relative to control; details: probe Mca-KPLGL-Dpa-AR-NH2 (fluorogenic)
[8] = target: 72 kDa type IV collagenase (Homo sapiens) (UniProt P08253); assay: Inhibition of human recombinant full length active MMP-2 expressed in mouse cells using fluorogenic MOCAc-Pro-Leu-Gly-Leu-A2pr(Dnp)-Ala-Arg-NH2 as substrate at 10 uM by fluorescence spectrophotometric analysis; type: biochemical; how it was run: as §1
Neutrophil collagenase [9] = target: T3, Neutrophil collagenase (Homo sapiens, UniProt P22894); assay: Inhibition of human recombinant MMP-8 catalytic domain (99 to 269 residues) expressed in Escherichia coli using fluorogenic Mca-KPLGL-Dpa-AR-NH2 as substrate by fluorescence spectrophotometric analysis; how it was run: as §2
[10] = target: T4, Interstitial collagenase (Homo sapiens) (UniProt P03956); assay: Inhibition of human recombinant MMP-1 catalytic domain (100 to 268 residues) expressed in Escherichia coli using fluorogenic Mca-KPLGL-Dpa-AR-NH2 as substrate at 10 uM by fluorescence spectrophotometric analysis; how it was run: as §1
T4 sequence (whole entry): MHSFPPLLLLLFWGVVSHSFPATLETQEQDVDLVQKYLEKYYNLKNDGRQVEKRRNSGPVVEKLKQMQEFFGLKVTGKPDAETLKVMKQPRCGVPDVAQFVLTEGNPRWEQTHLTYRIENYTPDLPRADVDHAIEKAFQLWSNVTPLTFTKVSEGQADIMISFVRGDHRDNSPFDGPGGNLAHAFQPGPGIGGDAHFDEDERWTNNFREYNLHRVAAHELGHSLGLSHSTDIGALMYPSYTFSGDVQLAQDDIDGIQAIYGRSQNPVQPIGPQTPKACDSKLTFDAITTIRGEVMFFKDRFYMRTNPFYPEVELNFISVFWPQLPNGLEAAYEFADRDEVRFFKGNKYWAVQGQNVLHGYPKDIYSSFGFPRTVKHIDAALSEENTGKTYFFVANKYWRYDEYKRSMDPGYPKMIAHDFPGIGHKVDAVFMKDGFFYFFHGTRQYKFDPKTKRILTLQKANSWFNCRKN

[11] = target: Matrix metalloproteinase-9 (Homo sapiens) (UniProt P14780); assay: Inhibition of human recombinant MMP-9 catalytic domain (107 to 449 residues) expressed in Escherichia coli using fluorogenic MOCAc-Pro-Leu-Gly-Leu-A2pr(Dnp)-Ala-Arg-NH2 as substrate at 10 uM by fluorescence spectrophotometric analysis; how it was run: as §1
[12] = target: Matrix metalloproteinase-14 (Homo sapiens) (UniProt P50281); assay: Inhibition of human recombinant MMP-14 catalytic domain ([…]) using fluorogenic MOCAc-Pro-Leu-Gly-Leu-A2pr(Dnp)-Ala-Arg-NH2 as substrate at 50 uM by fluorescence spectrophotometric analysis relative to control
Neutrophil collagenase [13] = target: T3, Neutrophil collagenase; assay: as §3; details: 10 µM
[14] = Volume of distribution in CD-1 mouse at 1 mg/kg, iv administered as single dose by UPLC analysis; type: ADME, organism-based; details: in vivo
How it was run: (§4)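 Mouse pharmacokinetics after a single 1 mg/kg intravenous dose. Three mice were sampled per time point and plasma concentration–time curves were built. Plasma levels were read at 2 min and at 24 h. AUC0-∞, clearance (also expressed as a percentage of hepatic blood flow), volume of distribution and elimination half-life were derived from the curves.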

[15] = AUC (0 to infinity) in CD-1 mouse at 1 mg/kg, iv administered as single dose by UPLC analysis; type: ADME, organism-based; set-up: dose 1 mg/kg, time infinity, route intravenous; details: in vivo; how it was run: as §4
[16] = Cmax in CD-1 mouse at 10 mg/kg, po after 6 hrs by UPLC analysis; type: ADME, organism-based; set-up: dose 10 mg/kg, route oral; details: in vivo
How it was run: (§5)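 Mouse pharmacokinetics after a single 10 mg/kg oral dose. Three mice were sampled per time point, out to 48 h, and plasma concentration–time curves were built. Cmax and its time, elimination half-life and AUC0-∞ were derived. Absolute oral bioavailability came from the oral AUC relative to the intravenous (1 mg/kg) AUC, after dose adjustment.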

[17] = Plasma concentration in CD-1 mouse at 10 mg/kg, po after 48 hrs by UPLC analysis; details: in vivo
[18] = Elimination half life in CD-1 mouse at 10 mg/kg, po by UPLC analysis; type: ADME, organism-based; details: in vivo, read-out: beta t1/2 (converted); how it was run: as §5
[19] = AUC (0 to infinity) in CD-1 mouse at 10 mg/kg, po by UPLC analysis; type: ADME, organism-based; set-up: dose 10 mg/kg, time infinity, route oral; details: in vivo
[20] = Oral bioavailability in CD-1 mouse at 10 mg/kg by UPLC analysis; type: ADME, organism-based; details: in vivo; how it was run: as §5
[21] = Elimination half life in CD-1 mouse at 1 mg/kg, iv administered as single dose by UPLC analysis; type: ADME, organism-based; details: in vivo, read-out: beta t1/2 (converted); how it was run: as §4
[22] = Plasma concentration in CD-1 mouse at 1 mg/kg, iv administered as single dose after 2 mins by UPLC analysis; type: ADME, organism-based; how it was run: as §4
Mus musculus [23] = assay: Time at which plasma concentration stays above human recombinant MMP-13 Ki level in CD-1 mouse at 1 mg/kg, iv administered as single dose by UPLC analysis
[24] = Clearance in CD-1 mouse at 1 mg/kg, iv administered as single dose by UPLC analysis; type: ADME, organism-based; details: in vivo; how it was run: as §4
Mus musculus [25] = assay: Clearance in CD-1 mouse at 1 mg/kg, iv administered as single dose by UPLC analysis relative to hepatic blood flow; type: ADME, organism-based; details: in vivo; how it was run: as §4
[26] = Plasma concentration in CD-1 mouse at 1 mg/kg, iv administered as single dose after 24 hrs by UPLC analysis; type: ADME, organism-based; how it was run: as §4

Chain of 72 kDa type IV collagenase (Homo sapiens) (P08253 110-660 limits assumed): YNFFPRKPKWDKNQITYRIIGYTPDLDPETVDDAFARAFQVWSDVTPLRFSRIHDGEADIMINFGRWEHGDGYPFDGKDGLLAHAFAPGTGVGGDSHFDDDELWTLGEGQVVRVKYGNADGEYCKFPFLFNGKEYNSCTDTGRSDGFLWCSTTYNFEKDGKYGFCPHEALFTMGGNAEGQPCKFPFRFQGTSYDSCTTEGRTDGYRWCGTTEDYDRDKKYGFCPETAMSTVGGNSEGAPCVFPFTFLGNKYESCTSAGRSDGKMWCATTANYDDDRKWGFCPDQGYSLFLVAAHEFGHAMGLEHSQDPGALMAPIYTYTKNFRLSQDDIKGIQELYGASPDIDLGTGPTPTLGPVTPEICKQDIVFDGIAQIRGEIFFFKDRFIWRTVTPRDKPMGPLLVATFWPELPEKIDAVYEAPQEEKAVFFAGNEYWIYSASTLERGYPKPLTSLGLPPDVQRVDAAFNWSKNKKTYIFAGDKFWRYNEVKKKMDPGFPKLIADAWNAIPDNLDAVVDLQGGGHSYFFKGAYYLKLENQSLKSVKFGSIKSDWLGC
Chain of Stromelysin-1 (Homo sapiens) (P08254 100-477 limits assumed): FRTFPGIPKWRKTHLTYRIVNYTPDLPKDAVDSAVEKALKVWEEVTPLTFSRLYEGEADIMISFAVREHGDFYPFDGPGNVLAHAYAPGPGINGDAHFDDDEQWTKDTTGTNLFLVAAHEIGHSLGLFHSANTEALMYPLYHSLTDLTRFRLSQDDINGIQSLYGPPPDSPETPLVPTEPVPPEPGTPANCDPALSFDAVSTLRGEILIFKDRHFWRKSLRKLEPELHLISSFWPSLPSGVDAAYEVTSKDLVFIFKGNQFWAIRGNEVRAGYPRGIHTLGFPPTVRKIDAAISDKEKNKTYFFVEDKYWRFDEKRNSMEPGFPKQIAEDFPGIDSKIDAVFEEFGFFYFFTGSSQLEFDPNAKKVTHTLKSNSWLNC
Chain of Matrix metalloproteinase-9 (Homo sapiens) (P14780 whole entry, the tested form may be a part): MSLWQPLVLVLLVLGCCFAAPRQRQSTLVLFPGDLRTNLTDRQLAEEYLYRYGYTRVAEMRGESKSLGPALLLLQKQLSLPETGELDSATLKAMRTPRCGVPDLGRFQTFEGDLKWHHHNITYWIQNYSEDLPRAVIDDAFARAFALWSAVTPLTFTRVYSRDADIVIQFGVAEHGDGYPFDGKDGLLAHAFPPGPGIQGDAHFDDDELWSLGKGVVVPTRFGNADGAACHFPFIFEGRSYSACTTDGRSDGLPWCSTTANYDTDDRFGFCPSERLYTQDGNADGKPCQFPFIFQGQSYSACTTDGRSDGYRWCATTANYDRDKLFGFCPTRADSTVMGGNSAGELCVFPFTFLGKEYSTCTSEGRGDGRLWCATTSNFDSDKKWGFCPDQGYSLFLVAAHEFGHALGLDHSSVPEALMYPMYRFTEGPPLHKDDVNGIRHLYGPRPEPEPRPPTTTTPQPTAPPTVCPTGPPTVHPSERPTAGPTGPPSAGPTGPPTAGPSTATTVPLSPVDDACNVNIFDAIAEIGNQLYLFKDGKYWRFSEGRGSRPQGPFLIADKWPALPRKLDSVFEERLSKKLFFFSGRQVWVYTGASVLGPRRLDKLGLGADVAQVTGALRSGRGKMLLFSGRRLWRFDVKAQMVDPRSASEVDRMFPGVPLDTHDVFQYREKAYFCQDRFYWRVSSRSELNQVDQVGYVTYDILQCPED
T3 sequence (P22894 whole entry, the tested form may be a part): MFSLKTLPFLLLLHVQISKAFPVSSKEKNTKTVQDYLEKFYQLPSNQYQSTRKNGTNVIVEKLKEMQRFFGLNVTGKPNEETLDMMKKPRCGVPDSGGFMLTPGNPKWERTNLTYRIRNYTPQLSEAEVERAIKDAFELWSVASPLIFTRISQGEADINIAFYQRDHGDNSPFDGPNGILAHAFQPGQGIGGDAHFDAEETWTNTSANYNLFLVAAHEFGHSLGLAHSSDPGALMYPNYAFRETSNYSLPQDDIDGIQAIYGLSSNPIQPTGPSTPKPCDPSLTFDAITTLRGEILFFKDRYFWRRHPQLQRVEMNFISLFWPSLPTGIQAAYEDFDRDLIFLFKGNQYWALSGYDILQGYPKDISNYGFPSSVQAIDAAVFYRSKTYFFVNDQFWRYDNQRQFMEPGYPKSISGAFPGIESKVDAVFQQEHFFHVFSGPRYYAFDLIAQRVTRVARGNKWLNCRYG
Chain of MMP-8 (neutrophil collagenase) (P22894 whole entry, the tested form may be a part): as above

| SMILES | inhibition (Collagenase 3 [1]) | inhibition [2] | Ki (Collagenase 3 [3]) | inhibition [4] | inhibition [5] | inhibition [6] | inhibition at 10 µM [7] | inhibition [8] | Ki (Neutrophil collagenase [9]) | inhibition [10] | inhibition [11] | inhibition (INH) (Neutrophil collagenase [13]) | other results |
| --- | --- | --- | --- | --- | --- | --- | --- | --- | --- | --- | --- | --- | --- |
| O=C1COc2ccc(CNC(=O)c3nc4scc(CCc5ccccc5)c4c(=O)[nH]3)cc2N1 | > 50% | 4% | 0.19 µM | inactive | inactive | inactive | > 50% | inactive | 6.5 µM | inactive | inactive | – | – |
| O=C1COc2ccc(CNC(=O)c3nc4sc(C5CCCCC5)cc4c(=O)[nH]3)cc2N1 | > 50% | – | 0.0245 µM | inactive | inactive | inactive | > 50% | inactive | 0.0033 µM | inactive | inactive | – | inhibition [12]: 57% |
| O=C1COc2ccc(CNC(=O)c3cc(-c4cccc5ccccc45)n[nH]3)cc2N1 | Active | – | – | – | – | – | – | – | – | – | – | Not Active | – |
| O=C1COc2ccc(CNC(=O)c3cc(-c4ccccc4)n[nH]3)cc2N1 | Active | – | – | – | – | – | – | – | – | – | – | Not Active | – |
| O=C1COc2ccc(CNC(=O)c3nc4sc5c(c4c(=O)[nH]3)CCCCCC5)cc2N1 | > 50% | 14% | 0.00059 µM | inactive | inactive | inactive | > 50% | inactive | 0.00071 µM | inactive | inactive | – | – |
| O=C1COc2ccc(CNC(=O)c3nc4scc(-c5ccc(C(F)(F)F)cc5)c4c(=O)[nH]3)cc2N1 | > 50% | 1% | 0.036 µM | inactive | inactive | inactive | > 50% | inactive | 8.5 µM | inactive | inactive | – | Vd [14]: 1 L/kg; AUC(0-inf) [15]: 14.8 µM·h; Cmax [16]: 0.4 µM; Plasma concentration at 48 h [17]: 0.042 µM; half-life [18]: 17.5 h; AUC(0-inf) [19]: 6.92 µM·h; bioavailability [20]: 4.7%; half-life [21]: 5.3 h; concentration at 2 min [22]: 4.4 µM; Time (Mus musculus [23]): 24 h; clearance [24]: 0.132 L/h/kg; CL (Mus musculus [25]): 3%; concentration at 24 h [26]: 0.062 µM |
| O=C1COc2ccc(CNC(=O)c3nc4scc(C5CCCCC5)c4c(=O)[nH]3)cc2N1 | > 50% | 14% | 0.00047 µM | inactive | inactive | inactive | > 50% | inactive | 0.019 µM | inactive | inactive | – | – |
| O=C1COc2ccc(CNC(=O)c3cc(-c4ccsc4)n[nH]3)cc2N1 | Active | – | – | – | – | – | – | – | – | – | – | Not Active | – |
